Data set [1] is described as follows: Lipophilicity, logD of compound at pH 7.4. It counts as physicochemical. The following applies: buffer.
Data set [2] can be described thus: Half life in rat blood at 1 mg/kg, iv. In kind it is ADME, organism-based.
A short description of data set [3]: Oral bioavailability in rat plasma at 10 mg/kg. In kind it is ADME, organism-based.
Data set [4] in a line: Volume of distribution at steady state in rat plasma at 1 mg/kg, iv. Particulars: read-out: Vdss. In kind it is ADME, organism-based.
Data set [5] concerns the target SUMO-activating enzyme (Homo sapiens) (UniProt Q9UBE0+Q9UBT2). Put plainly: Inhibition of SAE in human OCI-Ly10 cells xenografted in CB17 SCID mouse assessed as improvement in SUMO-inhibitor adduct durability at 25 mg/kg, iv and measured up to 48 hrs by mass spectrometry. Particulars: time hrs <=48. In kind it is organism-based. (In general: Xenograft models place foreign cells or tissue in a host animal.)

For a further data set, the system named is HCT-116. Put plainly: Cytotoxicity against human HCT116 cells assessed as reduction in cell viability after 72 hrs by CellTiter-Glo luminescent assay. It counts as functional, cell-based. The following applies: HCT-116, 72 h. (Cellular ATP, detected with luciferase, serves as a proxy for viable cell number.)
The test system of a further data set is OCI-Ly10. Put plainly: Cytotoxicity against human OCI-LY10 cells assessed as reduction in cell viability after 72 hrs by CellTiter-Glo luminescent assay. It counts as functional, cell-based. Particulars: OCI-Ly10, 72 h.
The nature of data set [6]: Volume of distribution at steady state in rat blood at 1 mg/kg, iv. In kind it is ADME, organism-based. The following applies: read-out: Vdss.
The nature of data set [7]: AUC in rat blood at 10 mg/kg, po. It counts as ADME, organism-based. More on the design: dose 10 mg/kg.
Data set [8] is described as follows: Oral bioavailability in rat blood at 10 mg/kg. In kind it is ADME, organism-based.
The next data set concerns the target SUMO-activating enzyme (Homo sapiens, UniProt Q9UBT2). The data set can be described thus: Inhibition of SAE in human HCT116 cells assessed as redistribution of SUMO2/3 proteins from nucleus to cytosol preincubated for 2 hrs followed by compound washout and measured after 8 hrs by immunofluorescence assay. In kind it is cell-based, HCT-116. The gist of the method: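 Washout format of the SUMO2/3 immunofluorescence assay in HCT116 cells. Cells were exposed to a range of concentrations for 2 h, then washed free of compound.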

The target of the next data set is Carbonic anhydrase 1 (Homo sapiens, UniProt P00915). The data set can be described thus: Inhibition of human erythrocyte CA1 using fluorescein diacetate as substrate at […] by fluorometric esterase assay.
The next data set concerns the target Carbonic anhydrase 2 (Homo sapiens, UniProt P00918). Put plainly: Inhibition of recombinant human CA2 expressed in Escherichia coli using fluorescein diacetate as substrate at […] by fluorometric esterase assay.

Active and inactive are the calls of the source. The calls are words filed in the database; no cut-off is given here.

Sequence of SUMO-activating enzyme (Q9UBE0 whole entry): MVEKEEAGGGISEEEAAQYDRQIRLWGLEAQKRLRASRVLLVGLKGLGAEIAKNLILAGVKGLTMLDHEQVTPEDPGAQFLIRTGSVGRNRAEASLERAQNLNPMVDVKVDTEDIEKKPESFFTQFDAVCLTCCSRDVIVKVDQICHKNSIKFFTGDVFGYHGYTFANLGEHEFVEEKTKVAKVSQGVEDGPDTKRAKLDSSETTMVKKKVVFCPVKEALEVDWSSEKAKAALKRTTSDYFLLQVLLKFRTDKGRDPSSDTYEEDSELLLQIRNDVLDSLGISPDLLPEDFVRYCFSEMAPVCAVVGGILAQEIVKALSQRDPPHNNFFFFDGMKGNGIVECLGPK
Sequence of SUMO-activating enzyme (Q9UBT2 whole entry): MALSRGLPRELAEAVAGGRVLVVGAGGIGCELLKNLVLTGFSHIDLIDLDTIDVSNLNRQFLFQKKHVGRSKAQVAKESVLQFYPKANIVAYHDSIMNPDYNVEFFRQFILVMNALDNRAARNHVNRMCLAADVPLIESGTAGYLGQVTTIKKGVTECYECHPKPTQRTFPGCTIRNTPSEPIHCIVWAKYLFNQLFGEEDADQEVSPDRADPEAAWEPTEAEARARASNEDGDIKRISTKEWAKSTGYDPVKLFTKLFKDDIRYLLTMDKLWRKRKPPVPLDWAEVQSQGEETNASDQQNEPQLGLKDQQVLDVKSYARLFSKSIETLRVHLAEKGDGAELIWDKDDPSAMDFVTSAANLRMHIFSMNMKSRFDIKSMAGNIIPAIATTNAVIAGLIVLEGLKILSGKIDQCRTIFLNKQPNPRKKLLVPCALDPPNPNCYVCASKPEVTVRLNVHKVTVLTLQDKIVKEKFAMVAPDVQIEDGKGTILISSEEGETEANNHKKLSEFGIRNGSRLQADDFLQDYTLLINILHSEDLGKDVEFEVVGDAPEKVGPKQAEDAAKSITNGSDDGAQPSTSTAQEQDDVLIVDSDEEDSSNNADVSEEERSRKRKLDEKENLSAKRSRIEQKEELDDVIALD
Sequence of Carbonic anhydrase 1 (P00915 whole entry): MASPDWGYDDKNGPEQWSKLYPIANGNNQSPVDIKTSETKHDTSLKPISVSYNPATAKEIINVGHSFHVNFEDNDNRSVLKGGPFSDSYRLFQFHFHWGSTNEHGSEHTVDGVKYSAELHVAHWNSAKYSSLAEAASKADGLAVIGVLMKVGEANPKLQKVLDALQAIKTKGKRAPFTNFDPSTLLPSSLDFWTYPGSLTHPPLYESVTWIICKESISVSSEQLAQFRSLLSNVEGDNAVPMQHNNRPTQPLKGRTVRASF

In turn, `Cc1sc(C(=O)c2cncnc2N[C@@H]2C[C@H](COS(N)(=O)=O)[C@@H](O)C2)cc1[C@@H]1NCCc2ccc(Cl)cc21` yielded a logD in data set [1] of 2.1. For the same compound, in data set [2], the half-life was 2.6 h. Moreover, the bioavailability in data set [3] was determined as 7.3%; in data set [8], 10%. For the same compound, the Vd in data set [4] was found to be 8.5 L/kg; in data set [6] it was 0.2 L/kg. In data set [5], the inhibition result was “Active”. The EC50 amounted to 63 nM with HCT-116 and 4 nM with OCI-Ly10. For the same compound, the AUC in data set [7] came to 32 µM·h. The values for the IC50 on SUMO-activating enzyme, on Carbonic anhydrase 1 and on Carbonic anhydrase 2 were 46 nM, 90 nM and 20 nM, respectively.

As a reminder, the logD is the decadic logarithm of the distribution of all forms, ionised or not, between an organic phase and buffer at a given pH. A higher logD goes with higher lipophilicity. What is called half-life is the time in which the quantity being followed falls by half. The low end stands for fast loss, the high end for slow loss. The term bioavailability denotes dose-corrected exposure relative to a reference, in per cent. Read a high bioavailability as good availability. The EC50 is the concentration giving half of the maximal effect. The AUC is the area under the concentration-time curve, a measure of exposure. In general, IC50 refers to the concentration needed to halve the response being measured.

(Values after ChEMBL document CHEMBL4834402, “Discovery of TAK-981, a First-in-Class Inhibitor of SUMO-Activating Enzyme for the Treatment of Cancer” (J Med Chem, 2021).)
